# High-throughput results: PubChem BioAssay, several laboratories
# ABCB1 block – blocks JC-1 efflux by human ABCB1 transporter. P08183. CCRF-Adr cells, flow cytometry. inhibition, % at 6.6 µM. hit rate 0.067% among 190,000. AID 1326; in the data active = inhibition above about 40%;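 note: 0% = vehicle and 100% = reference inhibitor; higher value means more JC-1 retained so stronger ABCB1 efflux block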
# EP2 mod – EP2 receptor (human) modulation; P43116; EP2-expressing cells, cAMP HTRF FRET, PGE2 co-stimulation; AID 940; induction, % at 25 µM; hit rate 0.83% among 260,000;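 active = compounds whose cAMP rise, as percent of the full-agonist control response, exceeds 60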;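 note: rat C6 glioma line stably carrying human EP2 under a CMV promoter; the protocol text gives 20 µM as final concentration; 100% = response of wells given 1 µM PGE2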
# RBBP9 inh – blocks human serine hydrolase RBBP9; O75884; recombinant RBBP9, FP-Rh probe fluorescence polarization; inhibition, % at 7.94 µM; hit rate 0.2% among 220,000; AID 1515;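 active = inhibition above the campaign mean of all tested compounds plus 3 SD, cut at about 14% in these data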;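 note: plate controls were DMSO wells with RBBP9 for no effect and wells lacking RBBP9 protein for full effect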
#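 Measured by: FP readout at 525/598 nm; material: recombinant human RBBP9; also added: Serine-hydrolase probe FP-Rh, 375 nM pre-mixing; medium: Tris buffer pH 8.0, NaCl, Pluronic; replication: one well per compound; doses: one concentration, 7.94 µM nominal, 0.794% DMSO; timing: preincubation 30 min plus labeling 45 min at 25 °C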
# ABCG2 inh – blocks JC-1 efflux by human ABCG2 transporter | hit rate 0.1% among 190,000 | Q9UNQ0 | inhibition, % at 6.6 µM | IgMXP3 cells, flow cytometry;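 active = inhibition above 80%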;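 note: 0% = DMSO and 100% = nicardipine control wells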
#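 test system = two drug-resistant human cell lines, ABCG2 and ABCB1 | amount = 3 million cells/mL final, two lines in 1:1 ratio | reagent = JC-1 transporter substrate | doses = one concentration, 6.6 µM final | incubation = 10 min at 25 °C | signal = flow cytometric JC-1 green MFI at 530 nm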
# PGE2 EP2 inh – inhibitors of human EP2 prostaglandin E2 receptor. C6 glioma cells expressing human EP2, cAMP TR-FRET; cells stimulated with saturating PGE2. inhibition, % at 25 µM. hit rate 0.52% among 260,000. AID 1422;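 active = percent inhibition above 40 after rounding to a whole number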;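 note: rat C6 glioma host cells with rolipram phosphodiesterase inhibitor present; the protocol text gives 20 µM as final concentration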
# EP2 cAMP induct – human EP2 receptor cAMP induction, negative in counter-screens | shares compounds with EP2 mod | C6 glioma EP2 cells, cAMP HTRF induction; plus low (about EC15) PGE2 agonist | calls only at 20 µM (by protocol) | hit rate 47% among 1,300 | AID 1080;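 active = cAMP induction above 50% in the main assay while under 30% in all four parallel counter assays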;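 note: rat C6 glioma cells stably expressing human EP2 receptor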
# The depositor's hits bear a star; i = inactive; x = no result given; + = active, no number. In the library only some 1.5% were active in any assay of this set; here they are far more common.
SMILES,ABCB1 block,EP2 mod,RBBP9 inh,ABCG2 inh,PGE2 EP2 inh,EP2 cAMP induct
CCN(CC)CCn1c2ccc(F)cc2c2nc(C)sc21,3.4,-10.0,-9.3,12.3,12.1,x
CCCCOc1c(Br)cc(/C=N/O)cc1OCC,0.1,66.2*,-5.6,0.3,x,i
O=C(Nc1ccccc1-c1ccccc1)c1ccc(Br)o1,-1.8,57.4,-4.5,43.3,7.8,i
Cc1ccc(Cl)cc1NC(=O)c1ccc2c(c1)CCN2S(C)(=O)=O,x,-43.1,x,x,10.4,x
N#Cc1sc2nc(N3CCCCC3)c3c(c2c1N)CCCC3,0.2,73.0*,-3.3,5.1,16.9,+
COc1ccc(N2CC(C(=O)Nc3cccc(F)c3)CC2=O)cc1 (configuration not stated),x,-27.4,x,x,2.8,x
CCn1c(SCC(=O)Nc2c(C)cccc2C)nc2sc(C)c(C)c2c1=O,x,-13.5,x,x,9.2,x
C=CCNC(=O)C1CCN(S(=O)(=O)c2ccc(F)cc2)CC1,x,-26.6,x,x,6.0,x
C=CCN1C(=O)N(/C=C/C)c2cccc3cccc1c23,1.0,68.2*,0.8,19.0,5.7,+
CCOc1ccc(C2=Nn3c(nnc3-c3ccccc3OC)SC2)cc1,0.9,74.1*,-9.3,6.6,6.5,+
O=C(OCC(=O)N1CCN(C(=O)c2ccco2)CC1)c1ccccc1O,0.3,15.0,0.4,1.7,7.8,x
O=C(N/N=C/c1ccco1)c1ccccc1OCc1ccccc1Cl,1.4,41.2,-14.1,42.2,7.7,x
O=C(O)CCC/C=C\C[C@@H]1[C@@H](/C=C/[C@@H](O)COc2cccc(Cl)c2)[C@H](O)C[C@@H]1O,-0.3,22.6,-3.5,-0.8,18.2,x
CC1=[N+](CCC#N)CC(C)(C)C1,x,-2.8,x,x,6.5,x
O=c1cc(N2CCCCC2)c(-c2ccccc2)nn1Cc1ccccc1,-1.2,81.6*,-6.6,-2.9,9.4,+
CCCCc1nc2sc3c(SCC(=O)NCc4ccco4)ncnc3c2c2c1CCC2,0.3,68.5*,-13.3,1.6,10.5,i
N#Cc1c(NC(=O)c2cc(Cl)ccc2Cl)sc2c1CCC2,x,-26.1,x,x,15.4,x
CCOc1ccc2[nH]c(=O)c(CN(CCN3CCOCC3)C(=O)Nc3ccccc3Cl)cc2c1,x,-30.0,x,x,15.0,x
CCOC(=O)CN(C(=O)CSc1nnc(Cc2ccccc2)n1-c1ccc(C)cc1)c1ccccc1,3.4,50.3,-4.2,-0.2,11.0,i
CCCC(=O)Nc1ccc(NC(=O)CCC)nc1,x,-7.5,x,x,8.9,x
O=C(Nc1ccccc1Sc1ccccc1)c1ccc(F)cc1,0.7,72.1*,4.8,6.5,2.5,+
CCCCOC(=O)C1=C(N)N2C(=O)C(C)SC2=C(C(=O)OCC)C1c1ccc(O)c(OC)c1 (configuration not stated),x,2.2,2.6,x,9.7,x
Cc1ccc(-c2nc3ccccc3nc2Cl)cc1,-0.2,65.2*,-9.3,-0.1,7.9,i
Cc1ccc(C)n1-c1sc2c(c1C#N)CCCC2,-0.1,63.1*,-7.2,1.2,14.8,+
CCCOP(=O)(OCCC)C(Nc1cccc(C(F)(F)F)c1)c1ccc(C)cc1 (configuration not stated),1.0,68.1*,4.5,3.6,3.6,i
SMILES,ABCB1 block,EP2 mod,RBBP9 inh,ABCG2 inh,PGE2 EP2 inh,EP2 cAMP induct
CCOP(=O)(OCC)c1nc(-c2ccc(Cl)cc2)oc1NCc1ccccc1,1.7,78.0*,-1.1,19.9,3.9,i
COc1cc2nc(SCC(N)=O)n(CCC3=CCCCC3)c(=O)c2cc1OC,1.4,16.6,-5.5,4.4,-3.0,x
COc1cc(-c2nc(-c3cccc(C)c3)no2)cc(OC)c1OC,1.6,61.0*,-8.3,12.9,15.6,i
FC(F)(F)c1cc(-c2ccccc2)nc2nc(N3CCOCC3)sc12,0.3,67.1*,-13.6,7.5,10.3,+
C=C(C)Cn1c(C)cc(C)c(S(=O)(=O)c2ccc(C)cc2)c1=O,-0.1,86.6*,4.2,0.6,6.2,+
O=C(Nc1ccccc1N1CCCCC1)c1ccc(F)cc1,0.3,66.3*,-3.4,1.5,6.3,+
CCc1cc2cc(C)cc(C)c2nc1SCC(=O)Nc1nc(C)cs1,x,48.9,x,x,11.9,x
Cc1cccc(C2(O)CCN(C(=O)COc3ccc4nsnc4c3)CC2)c1,x,-60.5,x,x,32.6,x
COC(=O)c1cccc(NC(=O)CSc2ncnc3sc(C)c(C)c23)c1,x,0.8,x,x,7.0,x
O=C(Cc1ccc(Cl)cc1)Nc1ccccc1Sc1ccccc1,0.6,75.2*,-7.9,10.7,3.1,+
O=C(O)c1ccc(N2C(=O)/C(=C/C=C/c3ccccc3)SC2=S)cc1,-0.5,80.4*,-8.7,-1.4,12.9,+
CN=C1CC(SC)=C1c1ccc(C)cc1,1.1,72.5*,-7.1,7.8,56.3*,+
C=CCNC(=O)CN1C(=O)c2cccc3cccc1c23,x,-21.4,x,x,14.8,x
CCOc1ccc2nc(SCC(=O)N3CCCc4ccccc43)sc2c1,0.3,42.0,-10.7,3.1,3.8,x
C=CCNc1nc(SCC=C)nc2ccsc12,0.3,25.2,-1.7,6.4,x,x
C/C(CCc1oc2ccccc2c1-c1ccc(C)o1)=N/O,1.0,75.1*,-0.6,13.0,3.8,+
N#CCSc1nnc(COc2cccc3ccccc23)n1-c1ccccc1,0.8,1.7,-14.4,5.6,6.1,x
Cc1nc2c(c(=O)[nH]1)CCN(C(=O)c1oc3ccccc3c1C)C2,x,10.7,x,x,x,x
CCOc1ccc(OCC)c(NC(=O)CSc2nc3ccc(C)cc3cc2C#N)c1,x,-5.0,x,x,13.5,x
Cc1ccc(S(=O)(=O)O/N=C2\CCCc3ccccc32)cc1,0.4,16.5,4.4,0.9,10.6,x
C=CCn1c(SCC(N)=O)nc2ccccc2c1=O,x,-19.4,x,x,13.1,x
CCOC(=O)c1ccc(CN(Cc2ccc(C)cc2)S(=O)(=O)c2cccc([N+](=O)[O-])c2)cc1,0.5,65.0*,4.8,5.1,4.3,i
C[C@@H](Cn1nnc2ccccc21)NC(=O)c1ccc2c(c1)CCN2S(C)(=O)=O,x,-41.3,x,x,11.5,x
Cc1cc(N)c2ccccc2[n+]1CCCCCCCCCC[n+]1c(C)cc(N)c2ccccc21,x,21.4,x,x,9.0,x
CCOC(=O)c1sc(NC(=O)C(CC)OC(=O)C(CC(C)C)NC(=O)c2ccccc2)nc1C (configuration not stated),1.0,67.4*,-1.4,4.7,18.5,i
C(=N\N1CCN(C2c3ccccc3-c3ccccc32)CC1)/c1cccnc1,0.2,73.7*,-6.6,-0.4,15.4,i
S=c1[nH]nc(-c2ccco2)n1/N=C/c1cccs1,-0.6,7.8,-1.2,-2.4,12.2,x
CCSc1nc2sc3c(c2c(=O)n1CC)CC(C)(C)OC3,0.6,52.4,-6.8,3.0,5.8,i
COc1cc2c(cc1OC)C1Cc3ccc(OC)c(OC)c3CN1CC2 (configuration not stated),0.7,14.9,-7.9,4.9,21.3,x
Cc1ccc(Cn2c(Cc3ccccc3)nc3ccccc32)cc1,0.8,80.0*,5.5,3.8,3.9,+
